Tests used:
[1] = Inhibition of Plasmodium falciparum aminopeptidase-N using Leu-pNA as substrate after 30 mins
In short: (§1)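 Enzyme was preincubated with compound in triplicate for 30 min at 37 °C in 10 mM Tris pH 7.5, 100 mM NaCl. Leu-pNA was then added and the immediate absorbance rise followed at 405 nm. IC₅₀ was computed from the concentration series.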

[2] = Inhibition of Escherichia coli aminopeptidase-N using Leu-pNA as substrate after 30 mins; in short: as §1
Aminopeptidase N = target: T1, Aminopeptidase N (Sus scrofa, UniProt P15145); assay: Inhibition of porcine aminopeptidase-N using Leu-pNA as substrate after 30 mins
T1 sequence (P15145 whole entry): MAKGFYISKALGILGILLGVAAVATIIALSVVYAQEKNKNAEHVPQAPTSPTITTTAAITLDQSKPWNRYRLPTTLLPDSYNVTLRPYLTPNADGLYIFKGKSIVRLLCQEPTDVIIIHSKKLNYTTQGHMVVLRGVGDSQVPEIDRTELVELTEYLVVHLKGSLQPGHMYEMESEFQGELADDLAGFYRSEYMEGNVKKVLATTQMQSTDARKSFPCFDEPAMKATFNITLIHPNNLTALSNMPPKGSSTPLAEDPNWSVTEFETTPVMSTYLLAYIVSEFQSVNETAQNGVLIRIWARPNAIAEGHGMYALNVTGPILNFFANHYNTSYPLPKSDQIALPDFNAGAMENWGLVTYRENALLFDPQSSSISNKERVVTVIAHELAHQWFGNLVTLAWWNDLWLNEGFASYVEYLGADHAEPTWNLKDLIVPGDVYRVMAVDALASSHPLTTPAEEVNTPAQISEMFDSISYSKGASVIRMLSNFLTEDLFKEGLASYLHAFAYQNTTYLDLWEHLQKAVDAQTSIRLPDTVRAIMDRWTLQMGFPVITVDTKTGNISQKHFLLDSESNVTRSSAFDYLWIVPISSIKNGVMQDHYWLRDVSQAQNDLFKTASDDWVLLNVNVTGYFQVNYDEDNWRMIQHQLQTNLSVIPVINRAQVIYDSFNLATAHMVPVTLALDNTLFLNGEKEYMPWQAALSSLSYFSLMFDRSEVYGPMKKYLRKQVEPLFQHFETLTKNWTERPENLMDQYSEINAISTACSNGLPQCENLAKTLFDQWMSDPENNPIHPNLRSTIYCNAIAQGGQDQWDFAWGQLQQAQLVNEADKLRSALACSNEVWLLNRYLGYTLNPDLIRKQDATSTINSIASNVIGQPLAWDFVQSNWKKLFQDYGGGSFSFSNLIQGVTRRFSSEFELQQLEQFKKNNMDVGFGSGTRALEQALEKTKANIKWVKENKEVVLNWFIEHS
In short: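 Commercial porcine enzyme was preincubated with compound in triplicate for 30 min at 37 °C. Substrate was then added and the immediate absorbance rise at 405 nm recorded. IC₅₀ was computed from the concentration series.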

A549 = assay: Cytotoxicity against human A549 cells after 48 hrs by MTT assay; type: functional; settings: A549, 48 h
In short: (§2)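 Cell lines were grown in modified Eagle's medium with 10% FBS. Cells were seeded at 10,000 per well and left 24 h to attach in humid 5% CO₂. Viability was measured by MTT, with formazan dissolved in DMSO and absorbance read at 562 nm. Results are % cytotoxicity/viability, triplicates.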

HeLa = assay: Cytotoxicity against human HeLa cells after 48 hrs by MTT assay; type: functional; in short: as §2
HepG2 = assay: Cytotoxicity against human HepG2 cells after 48 hrs by MTT assay; type: functional; settings: HepG2, 48 h; in short: as §2
[3] = target: Puromycin-sensitive aminopeptidase (Homo sapiens, UniProt P55786); assay: Inhibition of recombinant human puromycin sensitive aminopeptidase using Leu-pNA as substrate after 30 mins
Sequence of Puromycin-sensitive aminopeptidase (P55786 whole entry): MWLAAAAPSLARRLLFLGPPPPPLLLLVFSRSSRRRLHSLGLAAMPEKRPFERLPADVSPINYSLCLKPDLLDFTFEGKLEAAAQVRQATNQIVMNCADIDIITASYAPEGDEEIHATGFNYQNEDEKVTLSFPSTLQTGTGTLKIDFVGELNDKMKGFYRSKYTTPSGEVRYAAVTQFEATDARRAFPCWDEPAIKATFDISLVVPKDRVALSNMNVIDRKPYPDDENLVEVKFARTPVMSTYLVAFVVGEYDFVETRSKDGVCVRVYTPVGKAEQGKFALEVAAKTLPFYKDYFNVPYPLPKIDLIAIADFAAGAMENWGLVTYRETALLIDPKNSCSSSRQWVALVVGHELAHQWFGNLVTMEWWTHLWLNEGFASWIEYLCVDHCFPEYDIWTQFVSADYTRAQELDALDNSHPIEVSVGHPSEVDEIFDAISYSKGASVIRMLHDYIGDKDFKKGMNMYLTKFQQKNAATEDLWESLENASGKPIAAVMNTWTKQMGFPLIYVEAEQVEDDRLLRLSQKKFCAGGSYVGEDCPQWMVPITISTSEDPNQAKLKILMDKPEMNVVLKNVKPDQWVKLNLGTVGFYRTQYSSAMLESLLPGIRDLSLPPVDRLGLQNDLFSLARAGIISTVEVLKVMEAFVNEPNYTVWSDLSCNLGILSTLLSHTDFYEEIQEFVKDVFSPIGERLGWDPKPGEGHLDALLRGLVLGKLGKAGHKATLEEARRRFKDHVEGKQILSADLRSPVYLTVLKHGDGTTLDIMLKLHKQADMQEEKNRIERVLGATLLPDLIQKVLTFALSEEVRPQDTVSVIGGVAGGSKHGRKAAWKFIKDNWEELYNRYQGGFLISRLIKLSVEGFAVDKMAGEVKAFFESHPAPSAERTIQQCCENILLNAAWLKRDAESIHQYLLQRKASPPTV

| SMILES | IC50 [1] [µM] | IC50 [2] [µM] | IC50 (Aminopeptidase N) [µM] | GI50 (A549) [µM] | GI50 (HeLa) [µM] | GI50 (HepG2) [µM] | IC50 [3] [µM] |
| --- | --- | --- | --- | --- | --- | --- | --- |
| OC1=CC(c2ccccn2)N(c2ccccc2)C(c2ccccn2)C1 (stereo not given) | > 100 | > 100 | > 100 | – | – | – | – |
| CCOC(=O)C1=C(Nc2ccccc2)CC(c2ccc(Br)cc2)N(c2ccccc2)C1c1ccc([N+](=O)[O-])cc1 (stereo not given) | – | – | – | > 100 | 10.6 | > 100 | – |
| COC(=O)C1=C(Nc2ccccc2)CC(c2ccc([N+](=O)[O-])cc2)N(c2ccccc2)C1c1ccc([N+](=O)[O-])cc1 (stereo not given) | > 100 | > 100 | > 100 | – | – | – | – |
| CCOC(=O)C1=C(Nc2ccccc2)CC(c2cc(OC)c(OC)c(OC)c2)N(c2ccccc2)C1c1cccnc1 (stereo not given) | > 100 | > 100 | > 100 | – | – | – | – |
| CCOC(=O)C1C(=O)CC(c2cccnc2)N(c2ccccc2)C1c1cccnc1 (stereo not given) | > 100 | > 100 | > 100 | > 100 | 9.32 | 11.2 | – |
| CCOC(=O)C1C(=O)CC(c2ccccn2)N(c2ccccc2)C1c1ccccn1 (stereo not given) | > 100 | > 100 | > 100 | – | – | – | – |
| CCOC(=O)C1=C(Nc2ccc(C)cc2)CC(c2ccc(F)cc2)N(c2ccc(C)cc2)C1c1ccc(F)cc1 (stereo not given) | – | – | – | > 100 | > 100 | 14.9 | – |
| CCOC(=O)C1=C(Nc2ccccc2)CC(c2ccc(Br)cc2)N(c2ccccc2)C1c1cccs1 (stereo not given) | > 100 | > 100 | > 100 | – | – | – | – |
| CCOC(=O)C1=C(Nc2ccccc2)CC(c2ccc(Cl)cc2)N(c2ccccc2)C1c1cccnc1 (stereo not given) | > 100 | > 100 | > 100 | > 100 | 9.95 | 11.9 | – |
| CCOC(=O)C1=C(Nc2ccc(C)cc2)CC(c2ccccc2)N(c2ccc(C)cc2)C1c1ccccn1 (stereo not given) | > 100 | > 100 | > 100 | > 100 | 90.7 | > 100 | – |
| CCOC(=O)C1=C(Nc2ccccc2)CC(c2ccccn2)N(c2ccccc2)C1c1ccccn1 (stereo not given) | > 100 | > 100 | > 100 | – | – | – | – |
| CCOC(=O)C1=C(Nc2ccccc2)CC(c2ccc(C#N)cc2)N(c2ccccc2)C1c1cccnc1 (stereo not given) | > 100 | > 100 | > 100 | > 100 | > 100 | 13.7 | – |
| CCOC(=O)C1=C(Nc2ccccc2)CC(c2ccc(C#N)cc2)N(c2ccccc2)C1c1ccccn1 (stereo not given) | > 100 | > 100 | > 100 | – | – | – | – |
| OC1=CC(c2cccnc2)N(c2ccccc2)C(c2cccnc2)C1 (stereo not given) | > 100 | > 100 | > 100 | – | – | – | – |
| CCOC(=O)C1=C(Nc2ccccc2)CC(c2ccc(F)cc2)N(c2ccccc2)C1c1ccc([N+](=O)[O-])cc1 (stereo not given) | – | – | – | > 100 | 88.2 | > 100 | – |
| CCOC(=O)C1=C(Nc2ccccc2)CC(c2cccnc2)N(c2ccccc2)C1c1cccnc1 (stereo not given) | > 100 | > 100 | > 100 | > 100 | 87.9 | 81.5 | – |
| COc1cccc2c1C(=O)c1c(O)c3c(c(O)c1C2=O)C[C@@](O)(C(=O)CO)C[C@@H]3O[C@H]1C[C@H](N)[C@H](O)[C@H](C)O1 [DOXORUBICIN] | – | – | – | 8.14 | 7.51 | 4.45 | – |
| COc1ccc(C[C@H](N)C(=O)N[C@H]2[C@@H](O)[C@H](n3cnc4c(N(C)C)ncnc43)O[C@@H]2CO)cc1 [PUROMYCIN] | > 100 | > 100 | > 100 | – | – | – | 2.45 |

From ChEMBL document CHEMBL3739274, “Highly functionalized tetrahydropyridines are cytotoxic and selective inhibitors of human puromycin sensitive aminopeptidase” (Eur J Med Chem, 2015)
